For data set [1], the species on record is Rattus norvegicus. The data set is described as follows: Estimated selectivity ratio of ED50 and IC50 in rat was calculated. It counts as functional.
The species named for data set [2] is Rattus norvegicus. The data set is described as follows: Concentration required to inhibit insulin release in rat. It counts as functional.
The species named for data set [3] is Rattus norvegicus. The data set is described as follows: Effective dose required for relaxation of the 30 mM KCl-induced contraction of rat aortic rings. The conditions noted are these: Aorta, read-out: ED50 (the source's name). It is filed as functional. The procedure, abridged:
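Endothelium-denuded transverse aortic rings (3–4 mm) from fed Wistar rats (180–220 g); isometric tension by force transducer. After 60 min equilibration, contracted with 30 mM KCl; once stable, drug added cumulatively to maximal relaxation or 0.3 mM. Relaxation as % of KCl contraction; ED50 (50% inhibition of KCl plateau) from dose–response curves; mean ± SEM (n).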

For data set [4], the species on record is Rattus norvegicus. Put plainly: Percent inhibition of residual insulin release from rat pancreatic islets in the presence of 16.7 mM glucose at 50 uM concentration. It counts as functional. The procedure, abridged: (§1)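 Islets isolated by collagenase from fed Wistar rats (180–220 g); groups of 10 islets preincubated 30 min at 37 °C in bicarbonate salt medium with 2.8 mM glucose and 0.5% dialyzed albumin under O2/CO2 95:5, then incubated 90 min at 37 °C with 16.7 mM glucose plus drug. Insulin measured by radioimmunoassay against rat insulin standard; residual release as % of drug-free 16.7 mM glucose control; IC50 estimated.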

The nature of data set [5]: pKa value determined at 20 °C.
Data set [6] is filed under the species Rattus norvegicus. The data set is described as follows: Percent inhibition of residual insulin release from rat pancreatic islets in the presence of 16.7 mM glucose at 1 uM concentration. It is filed as functional. The method, boiled down: as §1
Data set [7] is filed under the species Rattus norvegicus. Put plainly: Percent inhibition of residual insulin release from rat pancreatic islets in the presence of 16.7 mM glucose at 10 uM concentration. It counts as functional. The procedure, abridged:
as §1

For data set [8], the species on record is Rattus norvegicus. The data set is described as follows: Percent inhibition of residual insulin release from rat pancreatic islets in the presence of 16.7mM glucose at 0.1 uM concentration. It is filed as functional. The method, boiled down: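 Islets isolated by collagenase from fed Wistar rats (180–220 g). Groups of 10 islets preincubated 30 min at 37 °C in bicarbonate salt medium with 2.8 mM glucose, 0.5% dialyzed albumin, gassed O2/CO2 95:5. Then incubated 90 min at 37 °C with 16.7 mM glucose plus drug. Insulin measured by radioimmunoassay against rat insulin; expressed as % of drug-free 16.7 mM glucose control; mean ± SEM (n).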

As to `CC(C)NC1=NS(=O)(=O)c2cc(I)ccc2N1`, the Selectivity in the data set filed under Rattus norvegicus [1] was 3.7. Also, the IC50 (usually the concentration needed to halve the response being measured) in the data set listed under Rattus norvegicus [2] is 2.1 µM. In addition, in the data set filed under Rattus norvegicus [3], the EC50 worked out at 7.7 µM. In addition, the RIS is on record as 5.6% in the data set listed under Rattus norvegicus [4], 74.8% in the data set listed under Rattus norvegicus [6], 9.6% in the data set listed under Rattus norvegicus [7] and 99.2% in the data set filed under Rattus norvegicus [8]. Also, the pKa (usually the pH at which an ionisable group is half protonated) in data set [5] worked out at 9.28.

In the case of `CC(C)NC1=NS(=O)(=O)c2cc(Br)ccc2N1`, in the data set listed under Rattus norvegicus [1], the Selectivity was 9.6. In the data set listed under Rattus norvegicus [2], this compound returned an IC50 of 0.5 µM. The RIS in the data set listed under Rattus norvegicus [4] came out at 6.7%; in the data set filed under Rattus norvegicus [7], 8.1%; in the data set listed under Rattus norvegicus [8], 91%. In data set [5], the pKa was found to be 9.41.

As for `CC(C)NC1=NS(=O)(=O)c2cc(F)ccc2N1`, the Selectivity in the data set filed under Rattus norvegicus [1] is 54. The compound also had an IC50 in the data set filed under Rattus norvegicus [2] of 0.8 µM. Besides, the RIS was 3.3% in the data set listed under Rattus norvegicus [4] and 3.7% in the data set filed under Rattus norvegicus [7]. Besides, the pKa in data set [5] came to 9.63.

Regarding `CNC1=NS(=O)(=O)c2cc(Br)ccc2N1`, the Selectivity in the data set filed under Rattus norvegicus [1] was 17. Also, in the data set filed under Rattus norvegicus [2], half-maximal inhibition (IC50) was put at 1.8 µM. Moreover, the EC50 in the data set listed under Rattus norvegicus [3] was 31 µM. The RIS in the data set listed under Rattus norvegicus [4] is listed as 6.4%; in the data set listed under Rattus norvegicus [6] it was 69.9%; in the data set filed under Rattus norvegicus [7] it was 7.3%.

As to `CCNC1=NS(=O)(=O)c2cc(Br)ccc2N1`, the Selectivity in the data set filed under Rattus norvegicus [1] is listed as >6. Besides, in the data set filed under Rattus norvegicus [2], the IC50 was < 1 µM. Moreover, the EC50 in the data set filed under Rattus norvegicus [3] was found to be 6.2 µM. For the same compound, the RIS in the data set filed under Rattus norvegicus [4] worked out at 4.6%; in the data set filed under Rattus norvegicus [6] it was 38.1%; in the data set filed under Rattus norvegicus [7], 6.5%.

On to `O=S1(=O)N=C(NC2CC2)Nc2ccc(Cl)cc21`, for which, in the data set filed under Rattus norvegicus [1], the Selectivity is recorded as 56. Further, half-maximal inhibition in the data set filed under Rattus norvegicus [2] (IC50) required 3.4 µM. Also, in the data set listed under Rattus norvegicus [3], the EC50 came out at 190 µM. The RIS in the data set listed under Rattus norvegicus [4] is on record as 5.8%; in the data set listed under Rattus norvegicus [6], 84%; in the data set listed under Rattus norvegicus [7], 26.6%.

Turning to `CC(C)C(C)NC1=NS(=O)(=O)c2cc(Br)ccc2N1` (stereo not drawn), the Selectivity in the data set listed under Rattus norvegicus [1] is < 0.26. In the data set filed under Rattus norvegicus [2], the concentration for half-maximal inhibition (IC50) was > 10 µM. In addition, the EC50 in the data set listed under Rattus norvegicus [3] came out at 2.6 µM. In addition, the RIS in the data set filed under Rattus norvegicus [4] was 21.4%; in the data set filed under Rattus norvegicus [6] it was 97.2%; in the data set filed under Rattus norvegicus [7], 98.4%.

With `CCC(CC)NC1=NS(=O)(=O)c2cc(Cl)ccc2N1`, the Selectivity in the data set filed under Rattus norvegicus [1] is 21. In the data set listed under Rattus norvegicus [2], 4.5 µM corresponded to half-maximal inhibition (IC50). In addition, the EC50 in the data set listed under Rattus norvegicus [3] amounted to 93.6 µM. The RIS is 8.1% in the data set listed under Rattus norvegicus [4], 93.7% in the data set listed under Rattus norvegicus [6] and 31.7% in the data set filed under Rattus norvegicus [7].

`CCCNC1=NS(=O)(=O)c2cc(F)ccc2N1`: the Selectivity in the data set filed under Rattus norvegicus [1] was 83. The compound also registered a 50% inhibitory concentration (IC50) in the data set filed under Rattus norvegicus [2] of 2 µM. In addition, the EC50 in the data set listed under Rattus norvegicus [3] turned out to be 166 µM. Moreover, the results for the RIS in the data set filed under Rattus norvegicus [4], in the data set filed under Rattus norvegicus [6] and in the data set listed under Rattus norvegicus [7] were 7.7%, 69.2% and 15.1%, respectively.

As to `O=S1(=O)NC(NC2CCC2)=Nc2ccc(F)cc21`, the Selectivity in the data set listed under Rattus norvegicus [1] is 55. 1.3 µM corresponded to half-maximal inhibition in the data set filed under Rattus norvegicus [2] (IC50). The EC50 in the data set filed under Rattus norvegicus [3] was 71.8 µM. In addition, the results for the RIS in the data set filed under Rattus norvegicus [4], in the data set filed under Rattus norvegicus [6] and in the data set listed under Rattus norvegicus [7] were 5.9%, 58.2% and 7.8%, respectively.

For `CCNC1=NS(=O)(=O)c2cc(Cl)ccc2N1`, in the data set listed under Rattus norvegicus [1], the Selectivity is on record as >40. The half-maximal inhibitory concentration (IC50) in the data set listed under Rattus norvegicus [2] is < 1 µM. The EC50 in the data set listed under Rattus norvegicus [3] turned out to be 39.9 µM. In addition, the RIS was 2.1% in the data set listed under Rattus norvegicus [4], 29.2% in the data set filed under Rattus norvegicus [6] and 10.7% in the data set filed under Rattus norvegicus [7].

For `CC(C)C(C)NC1=NS(=O)(=O)c2cc(F)ccc2N1` (stereo not drawn), the Selectivity in the data set filed under Rattus norvegicus [1] is listed as 9. The half-inhibitory concentration (IC50) in the data set filed under Rattus norvegicus [2] is 2.8 µM. For the same compound, in the data set filed under Rattus norvegicus [3], the EC50 worked out at 26.4 µM. For the same compound, the RIS was found to be 7.9% in the data set filed under Rattus norvegicus [4], 87.7% in the data set filed under Rattus norvegicus [6] and 10.6% in the data set listed under Rattus norvegicus [7].

Turning to `CC(C)NC1=NS(=O)(=O)c2cc(Cl)ccc2N1`, in the data set listed under Rattus norvegicus [1], the Selectivity is recorded as 52. Besides, the EC50 in the data set filed under Rattus norvegicus [3] worked out at 36.3 µM. Besides, the RIS in the data set listed under Rattus norvegicus [4] is on record as 5.7%; in the data set filed under Rattus norvegicus [7], 4.9%. Moreover, in data set [5], the pKa was 9.51.

The values above are taken from ChEMBL document CHEMBL1145857, “Toward tissue-selective pancreatic B-cells KATP channel openers belonging to 3-alkylamino-7-halo-4H-1,2,4-benzothiadiazine 1,1-dioxides” (J Med Chem, 2003).
